Assays:
[1] = tested on: Mouse; test: concentration in plasma after dosing; conditions: 10 min; dosed: 2-Hydroxy-4-methoxybenzophenone; 500 mg/kg; oral; Male; B6C3F1
[2] = tested on: Rat; test: concentration in plasma after dosing; conditions: dosed: 2-Hydroxy-4-methoxybenzophenone, 8 mg/kg, iv, Male, F344
[3] = tested on: Rat; test: concentration in plasma after dosing; conditions: dosed: Nitrite, 80 mg/kg, oral, Female, F344
[4] = tested on: Rat; test: concentration in plasma after dosing; conditions: dosed: Nitrite, 20 mg/kg, iv, Male, F344
[5] = tested on: Rat; test: concentration in liver after dosing; conditions: 192 h; dosed: Perfluorooctanoic acid; 12 mg/kg; oral; Male; Harlan Sprague Dawley
[6] = tested on: Rat; test: concentration in kidney after dosing; conditions: 6 h; dosed: Perfluorooctanoic acid; 12 mg/kg; oral; Male; Harlan Sprague Dawley
[7] = tested on: Rat; test: concentration in plasma after dosing; conditions: dosed: Fluorotelomer alcohol 8+2, 12 mg/kg, oral, Male, Harlan Sprague Dawley
[8] = tested on: Rat; test: concentration in plasma after dosing; conditions: dosed: Fluorotelomer alcohol 8+2, 12 mg/kg, oral, Male, Harlan Sprague Dawley; remark: listed apart in the source
[9] = tested on: Rat; test: concentration in plasma after dosing; conditions: dosed: 678-39-7, 40 mg/kg, iv, Male, F344
[10] = tested on: Rat; test: concentration in plasma after dosing; conditions: dosed: 678-39-7, 40 mg/kg, iv, Male, F344; remark: listed apart in the source
[11] = tested on: Rat; test: concentration in kidney after dosing; conditions: 3 h; dosed: Fluorotelomer alcohol 8+2; 24 mg/kg; oral; Male; Harlan Sprague Dawley
[12] = tested on: Rat; test: concentration in kidney after dosing; conditions: 12 h; dosed: Perfluorooctanoic acid; 12 mg/kg; oral; Male; Harlan Sprague Dawley
[13] = tested on: Rat; test: concentration in liver after dosing; conditions: 1 h; dosed: Potassium Perfluorobutane Sulfonate; 20 mg/kg; oral; Male; Harlan Sprague Dawley
[14] = tested on: Rat; test: concentration in liver after dosing; conditions: 12 h; dosed: Potassium Perfluorobutane Sulfonate; 20 mg/kg; oral; Male; Harlan Sprague Dawley
[15] = tested on: Rat; test: concentration in brain after dosing; conditions: 0.5 h; dosed: Potassium Perfluorobutane Sulfonate; 20 mg/kg; oral; Female; Harlan Sprague Dawley
[16] = tested on: Rat; test: concentration in plasma after dosing; conditions: 1 h; dosed: Potassium Perfluorobutane Sulfonate; 4 mg/kg; iv; Male; F344
[17] = tested on: Rat; test: concentration in kidney after dosing; conditions: 0.5 h; dosed: Potassium Perfluorobutane Sulfonate; 20 mg/kg; oral; Female; Harlan Sprague Dawley
[18] = tested on: Rat; test: concentration in plasma after dosing; conditions: dosed: Potassium Perfluorobutane Sulfonate, 4 mg/kg, oral, Male, Harlan Sprague Dawley
[19] = tested on: Rat; test: concentration in plasma after dosing; conditions: 1.5 h; dosed: Potassium Perfluorobutane Sulfonate; 20 mg/kg; oral; Male; Harlan Sprague Dawley
[20] = tested on: rat; test: concentration in liver after dosing (ugEq/g tissue); conditions: dosed: benzo[a]pyrene, iv, male, Wistar
[21] = tested on: monkey; test: concentration in blood after dosing; conditions: dosed: methanol, inhalation, duration: 6 hr, male, Macaca mulatta
In short: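 Points were largely digitised from plot screenshots with WebPlotDigitizer or otherwise copied from tables, and they remain in the units each source reported. They come from published in vivo toxicokinetic studies and two structured collections. Sampling and analytical methods follow each source and were often not reported.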

COc1ccc(C(=O)c2ccccc2)c(O)c1 [2-Hydroxy-4-methoxybenzophenone]
Conditions | concentration in plasma [ng/mL]
[1] | 93.1

[2]
Conditions | concentration in plasma [ng/mL]
10 h | 8.52
10 min | 3770

O=N[O-] [Nitrite]
concentration in plasma [ng/mL]
Conditions | 1 h | 1.25 h | 2 h | 10 min
[3] | 8100 | – | 6800 | –
[4] | – | 1700 | – | 4800

O=C(O)C(F)(F)C(F)(F)C(F)(F)C(F)(F)C(F)(F)C(F)(F)C(F)(F)F [Perfluorooctanoic acid]
Conditions | concentration in kidney [ng/g] | concentration in liver [ng/g]
[5] | – | 46900
[6] | 37600 | –
[11] | 272 | –
[12] | 27000 | –

Conditions | concentration in plasma [ng/mL]
[7], 0.25 h | 204
[7], 6 h | 438
[8], 0.5 h | 79.5
[8], 9 h | 793
[9], 0.25 h | 465
[9], 0.5 h | 220000
[9], 6 h | 1540
[9], 24 h | 1640
[10], 5 min | 350000
[10], 6 h | 66100

O=S(=O)([O-])C(F)(F)C(F)(F)C(F)(F)C(F)(F)F.[K+] [Potassium Perfluorobutane Sulfonate]
Conditions | concentration in brain [ng/g] | concentration in kidney [ng/g] | concentration in liver [ng/g] | concentration in plasma [ng/mL]
[13] | – | – | 110000 | –
[14] | – | – | 9420 | –
[15] | 511 | – | – | –
[16] | – | – | – | 17700
[17] | – | 23200 | – | –
[19] | – | – | – | 70000

[18]
Conditions | concentration in plasma [ng/mL]
0.75 h | 13400
12 h | 4960

c1ccc2c(c1)cc1ccc3cccc4ccc2c1c34 [benzo[a]pyrene]
concentration in liver, [20]
Conditions | 2 mg/kg | 6 mg/kg | 15 mg/kg
0.5 h | 2.43 | 11.4 | 15.2
0.75 h | 1.34 | 11.1 | 13.1
1 h | 0.34 | 5.54 | 4.86
1.5 h | 0.91 | 1.32 | 8.51
2 h | 0.01 | 0.55 | 3.39
3 h | – | 0.15 | 0.72
4 h | – | 0.09 | 0.24
5 h | – | 0.06 | 0.14
5 min | 11.3 | 31.2 | 27.5
6 h | – | 0.06 | 0.16
8 h | – | 0.02 | 0.05
10 min | 6.52 | 24.3 | 29.8
20 min | 4.01 | 16.1 | 21.9
24 h | – | 0.01 | 0.01
32 h | – | 0.02 | –

CO [methanol]
[21]
Conditions | concentration in blood [ng/mL]
0.5142 h, 2000 ppm | 54500
0.5644 h, 1200 ppm | 35700
1.044 h, 1200 ppm | 31200
1.066 h, 2000 ppm | 52700
1.558 h, 1200 ppm | 31400
1.603 h, 2000 ppm | 47700
2.036 h, 1200 ppm | 27700
2.065 h, 2000 ppm | 39000
3.014 h, 1200 ppm | 21100
3.019 h, 2000 ppm | 40300
4.525 h, 1200 ppm | 14300
4.556 h, 2000 ppm | 24100
6.067 h, 2000 ppm | 16300
6.073 h, 1200 ppm | 10300
8.074 h, 2000 ppm | 9200
8.076 h, 1200 ppm | 7660
10 h, 1200 ppm | 7870
10.06 h, 2000 ppm | 7580
97 s, 1200 ppm | 38600
101 s, 2000 ppm | 65800

From EPA's CvTdb concentration-time database
